From ChEMBL document CHEMBL1649370, “Penetratin analogues acting as antifungal agents” (2011)

Key:
Assay type in all cases: functional
Candida albicans [1] = test: Antifungal activity against Candida albicans ATCC 10231 assessed as inhibition of fungal growth at 200 uM after 24 hrs by microplate analysis; conditions: ATCC 10231, 24 h
How it was run: (§1)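 Broth microdilution in RPMI-1640. Peptide DMSO stocks were diluted to final concentrations of 200–3.125, with DMSO ≤2%. Inoculum was 1–5×10³ CFU/mL from Sabouraud-chloramphenicol agar cultures (24 h, 35 °C). Plates were held in a moist, dark chamber at 35 °C: 24 h for C. albicans, 48 h for C. neoformans.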

Cryptococcus neoformans [2] = test: Antifungal activity against Cryptococcus neoformans ATCC 32264 assessed as inhibition of fungal growth at 100 uM after 48 hrs by microplate analysis; conditions: ATCC 32264, 48 h; how it was run: as §1
Cryptococcus neoformans [3] = test: Antifungal activity against Cryptococcus neoformans ATCC 32264 assessed as inhibition of fungal growth at 50 uM after 48 hrs by microplate analysis; conditions: ATCC 32264, 48 h; how it was run: as §1
Cryptococcus neoformans [4] = test: Antifungal activity against Cryptococcus neoformans ATCC 32264 assessed as inhibition of fungal growth at 200 uM after 48 hrs by microplate analysis; conditions: ATCC 32264, 48 h; how it was run: as §1
Cryptococcus neoformans [5] = test: Antifungal activity against Cryptococcus neoformans ATCC 32264 assessed as inhibition of fungal growth at 25 uM after 48 hrs by microplate analysis; conditions: ATCC 32264, 48 h; how it was run: as §1
Candida albicans [6] = test: Antifungal activity against Candida albicans ATCC 10231 assessed as inhibition of fungal growth at 25 uM after 24 hrs by microplate analysis; conditions: ATCC 10231, 24 h; how it was run: as §1
Candida albicans [7] = test: Antifungal activity against Candida albicans ATCC 10231 assessed as inhibition of fungal growth at 100 uM after 24 hrs by microplate analysis; conditions: ATCC 10231, 24 h; how it was run: as §1
Candida albicans [8] = test: Antifungal activity against Candida albicans ATCC 10231 assessed as inhibition of fungal growth at 6.25 uM after 24 hrs by microplate analysis; conditions: ATCC 10231, 24 h; how it was run: as §1
Candida albicans [9] = test: Antifungal activity against Candida albicans ATCC 10231 assessed as inhibition of fungal growth at 50 uM after 24 hrs by microplate analysis; conditions: ATCC 10231, 24 h; how it was run: as §1
Candida albicans [10] = test: Antifungal activity against Candida albicans ATCC 10231 assessed as inhibition of fungal growth at 12.5 uM after 24 hrs by microplate analysis; conditions: ATCC 10231, 24 h; how it was run: as §1
Cryptococcus neoformans [11] = test: Antifungal activity against Cryptococcus neoformans ATCC 32264 assessed as inhibition of fungal growth at 12.5 uM after 48 hrs by microplate analysis; conditions: ATCC 32264, 48 h; how it was run: as §1
Cryptococcus neoformans [12] = test: Antifungal activity against Cryptococcus neoformans ATCC 32264 assessed as inhibition of fungal growth at 6.25 uM after 48 hrs by microplate analysis; conditions: ATCC 32264, 48 h; how it was run: as §1

Compound	inhibition at 200 µM (Candida albicans [1]) [%]	inhibition at 100 µM (Cryptococcus neoformans [2]) [%]	inhibition at 50 µM (Cryptococcus neoformans [3]) [%]	inhibition at 200 µM (Cryptococcus neoformans [4]) [%]	inhibition at 25 µM (Cryptococcus neoformans [5]) [%]	inhibition at 25 µM (Candida albicans [6]) [%]	inhibition at 100 µM (Candida albicans [7]) [%]	inhibition at 6.25 µM (Candida albicans [8]) [%]	inhibition at 50 µM (Candida albicans [9]) [%]	inhibition at 12.5 µM (Candida albicans [10]) [%]	inhibition at 12.5 µM (Cryptococcus neoformans [11]) [%]	inhibition at 6.25 µM (Cryptococcus neoformans [12]) [%]
CC[C@H](C)[C@H](NC(=O)[C@H](CCCCN)NC(=O)[C@@H](NC(=O)[C@H](CCC(N)=O)NC(=O)[C@H](CCCNC(=N)N)NC(=O)[C@H](Cc1c[nH]c2ccccc12)NC(=O)[C@H](CCCNC(=N)N)NC(=O)[C@H](Cc1ccccc1)NC(=O)[C@@H](N)Cc1cnc[nH]1)[C@@H](C)CC)C(=O)N[C@@H](Cc1c[nH]c2ccccc12)C(=O)N[C@@H](Cc1ccccc1)C(=O)N[C@@H](CCC(N)=O)C(=O)N[C@@H](CC(N)=O)C(=O)N[C@@H](CCCNC(=N)N)C(=O)N[C@@H](CCCNC(=N)N)C(=O)N[C@@H](CC[S+](C)[O-])C(=O)N[C@@H](CCCCN)C(=O)N[C@@H](Cc1c[nH]c2ccccc12)C(=O)N[C@@H](CCCCN)C(=O)N[C@@H](CCCCN)C(N)=O (some centres undefined)	100	100	100	100	100	5.96	100	2.9	93.7	3.95	99.3	95.1
CC(=O)N1CCN(c2ccc(OCC3COC(Cn4ccnc4)(c4ccc(Cl)cc4Cl)O3)cc2)CC1 (centres undefined) [KETOCONAZOLE]	100	100	100	100	100	100	100	100	100	100	100	100
N=C(N)NCCC[C@H](NC(=O)CNC(=O)[C@@H](N)Cc1ccc(O)cc1)C(=O)N[C@@H](CCCCN)C(=O)N[C@@H](CCCCN)C(=O)N[C@@H](CCCNC(=N)N)C(=O)N[C@@H](CCCNC(=N)N)C(=O)N[C@@H](CCC(N)=O)C(=O)N[C@@H](CCCNC(=N)N)C(=O)N[C@@H](CCCNC(=N)N)C(=O)N[C@@H](CCCNC(=N)N)C(=O)N[C@@H](CS)C(N)=O	99.1	100	61.3	100	1.75	6.71	99.1	4.97	6.75	6.12	0	0
C[C@@H]1[C@H](O)[C@@H](C)/C=C/C=C/C=C/C=C/C=C/C=C/C=C/[C@H](O[C@@H]2O[C@H](C)[C@@H](O)[C@H](N)[C@@H]2O)C[C@@H]2O[C@](O)(C[C@@H](O)C[C@@H](O)[C@H](O)CC[C@@H](O)C[C@@H](O)CC(=O)O[C@H]1C)C[C@H](O)[C@H]2C(=O)O [AMPHOTERICIN B]	100	100	100	100	100	100	100	100	100	100	100	100
H-KQIKIWFQNKKMKWKK-NH2 [KQIKIWFQNKKMKWKK-NH2]	100	100	100	100	98.5	8.41	100	3.24	100	5.97	72	64.5
H-RWWKWWWWWRRWKWKK-NH2	100	90	77.5	100	44.2	30.9	99.1	8.72	95.8	14.8	31.5	22.6
H-RQIRIWFQNRRMRWRR-NH2	100	100	100	100	81.7	6.16	100	3.71	98.9	4.38	77.5	43.3
